For data set [1], the system named is Mus musculus. As to the kind of experiment: Neurotoxicity in Swiss albino mouse at 300 mg/kg, ip after 4 hrs by rotarod test. Format: toxicity, organism-based. The note with it: in vivo. Also noted: dose 300 mg/kg, route intraperitoneal. In a few lines:
(§1)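 Rotarod test in male Swiss albino mice (18–25 g) after i.p. dosing at 30, 100 and 300 mg/kg, read at 0.5 and 4 h. Mice falling within 30 s in a pre-check were excluded. Neurotoxicity was scored as the minimum dose at which half or more of the mice fell off the rod.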

Data set [2] has as its system Mus musculus. As to the kind of experiment: Anticonvulsant activity in ip dosed Swiss albino mouse assessed as minimum drug concentration required for inhibition of maximal electroshock-induced seizure in half or more of mouse after 0.5 hrs by MES test. Format: functional. In a few lines:
(§2)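 Male Swiss albino mice (18–25 g) received compound i.p. at 30, 100 and 300 mg/kg. MES seizures were induced after 0.5 and 4 h, with a drop of 0.9% saline placed in the eye before the electrodes went on. Protection meant abolition of the hind-limb tonic extensor component. The tabulated value is the minimum dose protecting half or more of the mice.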
(In general: Protection in the maximal electroshock model is a classic sign of anticonvulsant action.)

The subject of data set [3] is Mus musculus. As to the kind of experiment: Anticonvulsant activity against maximal electroshock-induced seizures in Swiss albino mouse at 300 mg/kg, ip after 4 hrs by MES test. Format: functional, organism-based. Also noted: dose 300 mg/kg. The procedure, abridged:
as §2

Data set [4] deals with Mus musculus. As to the kind of experiment: Anticonvulsant activity against pentylenetetrazole-induced seizures in Swiss albino mouse at 300 mg/kg, ip after 0.5 hrs by scPTZ test. It is filed as functional, organism-based. Also noted: dose 300 mg/kg. In a few lines: (§3)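 Male Swiss albino mice (18–25 g) were dosed i.p. at 30, 100 and 300 mg/kg, examined at 0.5 and 4 h. PTZ 85 mg/kg (CD97) was given and the animals were […]. Protection meant absence of any threshold convulsion, i.e. clonic spasm lasting at least 5 s. The value is the minimum dose active in half or more of the mice.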

Data set [5] has as its system Mus musculus. As to the kind of experiment: Toxicity to Swiss albino mouse assessed as mortality following tonic extension at 300 mg/kg, ip after 4 hrs. The note with it: in vivo. Format: organism-based. Also noted: dose 300 mg/kg, route intraperitoneal.
Data set [6] concerns Mus musculus. As to the kind of experiment: Neurotoxicity in ip dosed Swiss albino mouse assessed as minimum drug concentration required for falling off the rotarod by half or more of mouse after 0.5 hrs by rotarod test. It is filed as toxicity, organism-based. The note with it: in vivo. The procedure, abridged: as §1
Data set [7] concerns Mus musculus. As to the kind of experiment: Anticonvulsant activity in ip dosed Swiss albino mouse assessed as minimum drug concentration required for inhibition of maximal electroshock-induced seizure in half or more of mouse after 4 hrs by MES test. It is filed as functional. The procedure, abridged: as §2
Data set [8] has as its system Mus musculus. As to the kind of experiment: Anticonvulsant activity in ip dosed Swiss albino mouse assessed as minimum drug concentration required for inhibition of pentylenetetrazole-induced seizures in half or more of mouse after 0.5 hrs by scPTZ test. Format: functional. The procedure, abridged: as §3
The test system of data set [9] is Mus musculus. As to the kind of experiment: Neurotoxicity in ip dosed Swiss albino mouse assessed as minimum drug concentration required for falling off the rotarod by half or more of mouse after 4 hrs by rotarod test. Conditions: in vivo. Format: toxicity, organism-based. The procedure, abridged: as §1
In data set [10] the test system is Rattus norvegicus. As to the kind of experiment: Anticonvulsant activity against pentylenetetrazole-induced seizures in Wistar albino rat at 50 mg/kg, po after 0.25 hrs by scPTZ test. Format: functional, organism-based. Also noted: dose 50 mg/kg. In a few lines: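 Male Wistar rats (100-125 g), compound given orally at 50 mg/kg, then challenged with scPTZ at 70 mg/kg. Absence of such a convulsion counted as protection. Groups of four rats were scored at 0.25, 0.5, 1 and 2 h as number protected out of four.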

Data set [11] deals with Mus musculus. As to the kind of experiment: Anticonvulsant activity against maximal electroshock-induced seizures in Swiss albino mouse at 300 mg/kg, ip after 0.5 hrs by MES test. Format: functional, organism-based. Further details: dose 300 mg/kg. The procedure, abridged: as §2
Data set [12] has as its system Mus musculus. As to the kind of experiment: Anticonvulsant activity against pentylenetetrazole-induced seizures in Swiss albino mouse at 300 mg/kg, ip after 4 hrs by scPTZ test. It is filed as functional, organism-based. Further details: dose 300 mg/kg. The procedure, abridged: as §3
Data set [13] has as its system Mus musculus. As to the kind of experiment: Neurotoxicity in Swiss albino mouse at 300 mg/kg, ip after 0.5 hrs by rotarod test. Format: toxicity, organism-based. Further details: dose 300 mg/kg, route intraperitoneal. Conditions: in vivo. The procedure, abridged: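 Male Swiss albino mice (18-25 g) received the compound i.p. at 30, 100 or 300 mg/kg and were tested on the rotarod 0.5 and 4 h later. Mice were pre-checked, and any that fell off within 30 s were excluded. Neurotoxicity was scored as falling off the rod. The value is the minimum dose affecting half or more of the mice.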
(Falling from the rotarod earlier than controls is read as motor impairment.)

Data set [14] concerns Mus musculus. As to the kind of experiment: Antioxidant activity against PTZ-induced decrease in superoxide dismutase activity in Swiss albino mouse brain assessed as enzyme units per mg of protein causing 50% inhibition in NBT reduction rate at 100 mg/kg, ip administered 30 mins before PTZ challenge measured after 4 hrs. It is filed as functional. The note with it: route intraperitoneal. In a few lines: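 Same mouse dosing: 100 mg/kg i.p. 30 min before PTZ 85 mg/kg, brains taken at 4 h. Total SOD was measured in the ethanol phase of an ethanol/chloroform (5:3) extract, as inhibition of NBT reduction by xanthine–xanthine oxidase. One unit gives 50% inhibition; activity is expressed per mg protein (Lowry). n=6, mean ± SEM.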

Data set [15] concerns Mus musculus. As to the kind of experiment: Anticonvulsant activity in ip dosed Swiss albino mouse assessed as minimum drug concentration required for inhibition of pentylenetetrazole-induced seizures in half or more of mouse after 4 hrs by scPTZ test. It is filed as functional. The procedure, abridged: as §3
In data set [16] the test system is Rattus norvegicus. As to the kind of experiment: Anticonvulsant activity against pentylenetetrazole-induced seizures in Wistar albino rat at 50 mg/kg, po after 2 hrs by scPTZ test. It is filed as functional, organism-based. Further details: dose 50 mg/kg. The procedure, abridged: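 Male Wistar rats (100–125 g) were given compound orally at 50 mg/kg. They were challenged with scPTZ at 70 mg/kg at 0.25, 0.5, 1.0 and 2.0 h, and seizures were watched for. Protection meant absence of clonic spasm lasting at least 5 s. The score is the number of rats protected out of four.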

Data set [17] relates to Mus musculus. As to the kind of experiment: Antioxidant activity against PTZ-induced lipid peroxidation in Swiss albino mouse brain assessed as malondialdehyde content per mg of protein at 100 mg/kg, ip preincubated for 30 mins before PTZ challenge measured after 4 hrs by TBARS assay. Format: functional. Conditions: route intraperitoneal. In a few lines:
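Mice were dosed 100 mg/kg i.p. 30 min before PTZ 85 mg/kg, and brains were homogenized after 4 h. For TBARS, homogenate supernatant was heated with SDS, acetic acid and 0.8% thiobarbituric acid at 95 °C for 1 h. The product was extracted into n-butanol/pyridine and read at 532 nm. Results are pmol MDA/mg protein, n=6, mean ± SEM.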

Data set [18] concerns Mus musculus. As to the kind of experiment: Toxicity to Swiss albino mouse assessed as occurrence of myoclonic jerks at 300 mg/kg, ip after 0.5 hrs. It is filed as organism-based. Further details: dose 300 mg/kg, route intraperitoneal. Conditions: in vivo.

Calls of active or inactive are those of the source.

For `COc1ccc(OC)c(/C=N/NC(=O)Nc2nc3c(ccc4ccccc43)s2)c1`, the Activity entry is “Non-toxic” with Mus musculus [1], 300 mg/kg in the data set on Mus musculus [2], “Toxic” with Mus musculus [5] and 300 mg/kg in the data set on Mus musculus [6]. Besides, the outcome in the data set on Mus musculus [3] and with Mus musculus [4] was inactive.
On to `O=C(N/N=C/c1ccc(Cl)cc1)Nc1nc2c(ccc3ccccc32)s1`, for which the Activity was 100 mg/kg in the data set with Mus musculus [2]; 100 mg/kg in the data set on Mus musculus [7]; 300 mg/kg with Mus musculus [8]; “Toxic” in the data set on Mus musculus [5]; 100 mg/kg in the data set on Mus musculus [6]; 300 mg/kg in the data set on Mus musculus [9].
As for `CCC1(C)CC(=O)NC1=O` (centres undefined) [ETHOSUXIMIDE], the Activity entry with Mus musculus [1] was “Non-toxic”; in the data set on Mus musculus [8], 300 mg/kg; with Mus musculus [13] it was “Non-toxic”. Moreover, the result in the data set with Rattus norvegicus [10], in the data set on Mus musculus [11], in the data set with Mus musculus [3] and with Mus musculus [12] was inactive.
On to `O=C(N/N=C/c1ccc([N+](=O)[O-])cc1)Nc1nc2c(ccc3ccccc32)s1`, for which the Activity in the data set with Mus musculus [14] worked out at 58; with Mus musculus [2], 300 mg/kg; with Mus musculus [7], 300 mg/kg; in the data set on Mus musculus [8], 100 mg/kg; in the data set on Mus musculus [15] it was 300 mg/kg; in the data set with Mus musculus [6] it was 300 mg/kg. In addition, the Activity came to 300 mg/kg with Mus musculus [9] and 309 pmol with Mus musculus [17]. In addition, in the data set on Rattus norvegicus [16], the result was inactive.
Turning to `C/C(=N\NC(=O)Nc1nc2c(ccc3ccccc32)s1)c1ccc(C)cc1`, the Activity is 300 mg/kg with Mus musculus [2]; 300 mg/kg with Mus musculus [15]; “Toxic” in the data set with Mus musculus [18]; 300 mg/kg in the data set on Mus musculus [9]; “Non-toxic” in the data set on Mus musculus [13]. Further, the outcome in the data set with Mus musculus [3] was inactive.

Source of the values: ChEMBL document CHEMBL1152833, “Synthesis of some novel N4-(naphtha[1,2-d]thiazol-2-yl)semicarbazides as potential anticonvulsants” (Eur J Med Chem, 2009).
